The results in this text go back to ChEMBL document CHEMBL1134779, “Synthesis and characterization of the antitumor activities of analogues of meridine, a marine pyridoacridine alkaloid” (J Med Chem, 2001).

Where only a bound is given, the exact number is not on record here.

One test deals with HCT-15. Description: In vitro inhibition of HCT-15 (human colon cancer) cell growth. In kind it is functional, cell-based. A digest of the protocol:
(§1)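 Human cancer lines from ATCC, grown at 37 °C in sealed dishes in Eagle's MEM with 5% FCS. Cells were seeded at 40000 cells/mL and plated for 24 h before drug exposure. Six concentrations from 10^-5 to 10^-10 M were tested. Growth was read by MTT reduction to formazan at 570 nm (reference 630 nm), in sextuplicate. IC50 is the concentration giving 50% growth reduction versus control.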

A short description of test [1]: In vitro inhibition of T24 (human bladder cancer) cell growth. Particulars: T-24. In kind it is functional, cell-based. In outline:
as §1

The next test deals with U373 MG. Nature of the test: In vitro inhibition of U-373 MG (human glioblastoma) cell growth. In kind it is functional, cell-based, U-373MG ATCC. In outline: as §1
The next test has as its system A-427. Description: In vitro inhibition of A-427 (human lung cancer) cell growth. In kind it is functional, cell-based. In outline:
as §1

Another test concerns J82. Description: In vitro inhibition of J82 (human bladder cancer) cell growth. In kind it is functional, cell-based. In outline: as §1
In the next test the test system is MCF7. Description: In vitro inhibition of MCF-7 (human breast cancer) cell growth. In kind it is functional, cell-based. In outline:
as §1

For a further test, the system named is LoVo. Description: In vitro inhibition of LoVo (human colon cancer) cell growth. In kind it is functional, cell-based. A digest of the protocol:
as §1

For a further test, the system named is A549. Nature of the test: In vitro inhibition of A549 (human lung cancer) cell growth. In kind it is functional, cell-based. A digest of the protocol:
as §1

A further test deals with PC-3. Nature of the test: In vitro inhibition of PC-3 (human prostate cancer) cell growth. In kind it is functional, cell-based. A digest of the protocol: as §1
The next test deals with U-87 MG. Description: In vitro inhibition of U-87 MG (human glioblastoma) cell growth. In kind it is functional, cell-based, U-87MG ATCC. A digest of the protocol:
as §1

Another test has as its system SW1088 (human). Nature of the test: In vitro inhibition of SW1088 (human astrocytoma) cell growth.
In test [2] the test system is T47D. Nature of the test: Ctotoxic related antitumor activity against human cancer cell lines T-47 D. In kind it is functional, cell-based. A digest of the protocol:
as §1

In test [3] the test system is T47D. Description: In vitro inhibition of T-47D (human breast cancer) cell growth. In kind it is functional, cell-based. In outline:
as §1

Regarding `CCOC(=O)c1cnc2c(c1)C(=O)c1c(-c3ccccc3NC(=O)C(F)(F)F)ccnc1C2=O`, the IC50 (commonly the concentration needed to halve the response being measured) in the test with HCT-15 came to 100 nM; in [1], 600 nM; with U373 MG, 400 nM; in the test with A-427, 600 nM; with J82, 5200 nM; with MCF7 it was 500 nM. Also, the IC50 in the test with LoVo was determined as 800 nM; in the test on A549, 90 nM; in the test with PC-3, 1300 nM; in the test on U-87 MG, 80 nM; in the test with SW1088 (human) it was 800 nM; in the test on T47D [2] it was 2600 nM.
As for `CCOC(=O)c1cnc2c(c1)-c1nc3ccccc3c3ccnc(c13)C2=O`, the half-inhibitory concentration (IC50) in the test with HCT-15 amounted to 200 nM; in test [1] it was 900 nM; in the test with U373 MG it was 700 nM; in the test on A-427 it was 800 nM; in the test with J82 it was 5200 nM; with MCF7, 700 nM. Also, the IC50 in the test on LoVo stood at 700 nM; with A549 it was 80 nM; in the test with PC-3, 5700 nM; in the test with T47D [3], 2900 nM; with U-87 MG, 70 nM; in the test on SW1088 (human), 2800 nM.
`CN(C)c1ccnc2c1-c1nc3ccccc3c3ccnc(c13)C2=O`: the IC50 with HCT-15 was determined as 70 nM; in [1] it was 200 nM; in the test with U373 MG, 80 nM; in the test on A-427, 60 nM; in the test on J82, 1300 nM; in the test with MCF7 it was 80 nM. Besides, the IC50 in the test with LoVo was 80 nM; with A549 it was 60 nM; in the test with PC-3, 600 nM; in the test on T47D [3] it was 500 nM; with U-87 MG, 50 nM; in the test with SW1088 (human) it was 100 nM.
Regarding `O=C1c2ncccc2-c2nc3ccccc3c3ccnc1c23`, the IC50 is 5 nM in the test with HCT-15; under 0.1 nM in [1]; 0.7 nM with U373 MG; 0.8 nM with A-427; 7 nM with J82; 0.9 nM in the test on MCF7. Besides, the IC50 in the test on LoVo was 20 nM; in the test on A549, 20 nM; in the test on PC-3, 40 nM; in the test on T47D [3] it was 10 nM; with U-87 MG, under 0.1 nM; with SW1088 (human), 60 nM.
As for `CC(=O)Nc1ccnc2c1C(=O)c1c(-c3ccccc3NC(=O)C(F)(F)F)ccnc1C2=O`, the IC50 in the test with HCT-15 was determined as 90 nM; in test [1], 400 nM; in the test with U373 MG it was 90 nM; in the test with A-427 it was 60 nM; in the test with J82, 3500 nM; in the test on MCF7, 90 nM. For the same molecule, the IC50 is 70 nM with LoVo; 70 nM in the test with A549; 2700 nM in the test with PC-3; 300 nM with T47D [3]; 60 nM in the test with U-87 MG; 90 nM in the test on SW1088 (human).
